High-throughput results from PubChem BioAssay.
proCasp3 act: activators of human procaspase-3; 0.11% of 330,000 active; activation, % at 8.5 µM; recombinant procaspase-3 D3A, Ac-DEVD-pNA absorbance 405 nm; P42574; AID 463141;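 active = activation above the mean of all tested compounds plus 3 SD, cut at about 21% in these data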;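 also: 0% = DMSO alone and 100% = DMSO wells spiked with extra 5 µM PC-3 D3A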
Target sequence (P42574 whole entry D9A/D28A/D175A): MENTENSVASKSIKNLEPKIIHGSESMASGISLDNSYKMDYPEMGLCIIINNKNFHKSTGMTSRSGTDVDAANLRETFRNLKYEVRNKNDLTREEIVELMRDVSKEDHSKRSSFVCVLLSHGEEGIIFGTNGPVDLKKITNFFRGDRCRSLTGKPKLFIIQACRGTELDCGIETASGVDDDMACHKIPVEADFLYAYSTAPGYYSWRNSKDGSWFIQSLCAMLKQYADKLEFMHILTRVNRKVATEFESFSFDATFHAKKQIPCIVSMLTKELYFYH
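Technique: 405 nm absorbance of p-nitroaniline, reads at 0 and 120 min; Test system: Procaspase-3 D3A mutant; Incubation: 1 h enzyme-compound preincubation, then 2 h substrate reaction, 25 °C; Repeats: singlicate, each compound tested once; Benchmarks: low control DMSO wells, high control DMSO plus 5 µM PC-3 D3A.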
MPTP inh: permeability transition pore inhibition | AID 602449 | inhibition, % at 10 µM | isolated mouse mitochondria, Ca2+ swelling absorbance, 30 min | 1.4% of 360,000 active;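 active = inhibition of 50% or more, scaled per plate between neutral and stimulator controls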;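 also: 0% = DMSO wells given calcium and 100% = 1 mM EGTA wells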
aDG glyco up: increases alpha dystroglycan glycosylation; activation, % at 10 µM; Pro5-aDG cells, alpha-DG glycosylation AlphaScreen (IIH6); 0% Pro5, 100% B10-LARGE cell signal; 0.22% of 360,000 active;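 active = activation of at least 8% versus controls, or a plate z-score of at least 8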;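 also: Pro5 are CHO cells carrying HIG-tagged alpha-DG that lacks glycosylation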
procasp7 counter: counter-screen for procaspase-3 activators: activators of human procaspase-7. P55210. recombinant procaspase-7, Ac-DEVD-pNA absorbance 405 nm; D23A/D198A/D206A triple mutant, cannot self-cleave; scale: DMSO 0, 5 µM enzyme 100. activation, % at 8.5 µM. 0.093% of 330,000 active. AID 463210;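 active = percent activation above the screen-wide mean plus 3 SD, cut at about 25% in these data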
Target sequence (P55210 whole entry D23A/D198A/D206A): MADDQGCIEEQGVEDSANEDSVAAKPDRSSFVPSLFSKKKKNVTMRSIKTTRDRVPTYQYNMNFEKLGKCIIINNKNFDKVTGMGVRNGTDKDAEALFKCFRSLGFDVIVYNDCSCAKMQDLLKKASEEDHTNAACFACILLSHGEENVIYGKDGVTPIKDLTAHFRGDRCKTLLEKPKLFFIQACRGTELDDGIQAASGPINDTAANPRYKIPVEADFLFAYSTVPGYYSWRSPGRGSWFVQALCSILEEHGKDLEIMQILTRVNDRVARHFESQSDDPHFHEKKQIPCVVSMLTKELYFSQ
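Material: Procaspase-7 triple mutant (PC-7 D3A) | Quantity: 2 µM procaspase-7 mutant as dispensed | Reagent: DEVD-pNA substrate | Times: 1 h preincubation, 2 h reaction | Technique: 405 nm absorbance of p-nitroaniline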
NR3A LBD binder: modulators (binders) of human NR3A ligand-binding domain; NR3A LBD differential scanning fluorimetry, Tm shift; 0% = protein alone, 100% = glycine-bound protein; 2.5% of 340,000 active; Tm shift relative to glycine control, % at 25 µM; AID 1259313;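 active = melting temperature shift of at least 10% of the positive control shift, at one fixed dose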
The depositor's hits bear a star; · = not tested or not shown. This is a sample that favours compounds with a hit; in the whole collection about 3.7% have one here.

SMILES | proCasp3 act | MPTP inh | aDG glyco up | procasp7 counter | NR3A LBD binder
CC(=O)Nc1ccc(/C=C/c2noc(-c3ccccc3O)n2)cc1 | 3 | 1 | 0 | 16 | 12*
C[C@H](NC(=O)Cc1cccc2ccccc12)C(=O)N1CCOCC1 | 3 | 0 | 0 | 4 | 6
COc1ccc(-c2cc(C(=O)Nc3sc4c(c3C#N)CCCC4)c3ccccc3n2)cc1 | 6 | -9 | 0 | -4 | -5
CNNC(=S)Nc1cccc(C(F)(F)F)c1 | 2 | 3 | 0 | -6 | -1
CCOC(=O)C(Oc1ccc2c(-c3ccccc3)cc(=O)oc2c1C)c1ccccc1 (configuration not stated) | -4 | 2 | 0 | -10 | 14*
COCCCNC(=O)CN(c1ccc(OC)cc1)S(=O)(=O)c1ccc(NC(C)=O)cc1 | -2 | 1 | 0 | 13 | -3
CC(C)N1C(=O)C(=O)N(CC(=O)N2c3ccccc3NC(=O)CC2C)C1=O (configuration not stated) | · | 0 | 0 | · | 1
CSc1ccc(S(=O)(=O)Nc2ccc(S(=O)(=O)Nc3ccc(C)cc3)cc2)cc1 | -2 | 1 | 0 | 2 | 25*
CCOC(=O)c1c(N)sc(C(=O)Nc2ccc3c(c2)OCO3)c1C | -3 | 1 | 0 | -3 | 28*
COc1ccc(C(=O)N/N=C/c2ccc(OC)c(COc3ccc(F)cc3F)c2)cc1 | 8 | 0 | 0 | -1 | 15*
C/C(=N\Nc1nc2ccccc2[nH]1)c1ccc(Cl)s1 | -7 | 8 | 1 | -3 | 16*
CCOc1ccc(CCN2C(=S)N([C@@H](CC(C)C)CN3CCCC3CN3C(=S)NC[C@@H]3CC(C)C)C[C@@H]2CC(C)C)cc1 (some centres not stated) | · | 1 | 0 | · | 1
O=[N+]([O-])c1cccc(-n2cc3ccc([N+](=O)[O-])cc3n2)c1 | 9 | 0 | 0 | 16 | 14*
O=C(Nc1nc(-c2ccccc2)nc2ccccc12)c1ccc(F)cc1 | 6 | 0 | -1 | -9 | -2
O=C1c2cccc3c([N+](=O)[O-])ccc(c23)C(=O)N1c1nccs1 | 1 | 4 | 1 | -4 | 10*
C=C1CCCC2OC(CC3=CC4/C(C)=C/CC(C)CC(/C=C(\C)C(O)C5CC(O)C(O)C(CCC(O)/C=C/C(C)=C/CCC6=NCCC(C3)C64C)O5)OC(=O)CC3OC(C(O)C1)C(O)C3O)CC(O)C2O (configuration not stated) | · | -3 | 0 | · | ·
O=C(CN1C(=O)c2cccc3cccc1c23)NCC1CCCO1 (configuration not stated) | -3 | 1 | 0 | -3 | 16*
Cc1ccc2[nH]c(=O)c(CN(CC3CCCO3)C(=S)NCc3ccco3)cc2c1 (configuration not stated) | -17 | 4 | 0 | -17 | 13*
COc1cccc2sc(NC(=O)c3ccc(Br)s3)nc12 | 3 | 0 | 0 | 6 | 11*
CC1CCC2(CC1)NC(=O)N(CC(=O)Nc1ccc3[nH]c(=O)[nH]c3c1)C2=O (configuration not stated) | 10 | -1 | 0 | 6 | 19*
CCOC(=O)[C@]12CCC=C1N(Cc1ccc(Cl)cc1Cl)C(=O)[C@H](CC(=O)N1CCN(C(=O)c3ccco3)CC1)C2 | · | -2 | 0 | · | ·
C[C@@H]1CN([C@@H](C)CO)C(=O)c2cc(Br)cnc2O[C@@H]1CN(C)S(C)(=O)=O | · | -2 | 0 | · | ·
CC(C)(C)NC(=O)C1(C)CCC(=O)N1C1CCN(Cc2ccccc2)CC1 (configuration not stated) | · | 1 | 0 | · | ·
O=C1NC(=Nc2ccccc2Cl)S/C1=C\c1cc([N+](=O)[O-])ccc1O | -6 | 6 | 0 | -11 | 20*
Cc1cc(C)n2nc(C(=O)OCC(=O)Nc3ccc(C)c(S(=O)(=O)N4CCOCC4)c3)nc2n1 | 0 | 1 | 0 | 0 | -2
SMILES | proCasp3 act | MPTP inh | aDG glyco up | procasp7 counter | NR3A LBD binder
Cc1ccc(C(=O)Nc2ccc(S(=O)(=O)N3CCOCC3)cc2)cc1Br | 1 | 12 | 0 | 0 | 34*
COc1ccc(NC(=O)NCCc2cccc(Cl)c2)cc1OC | -1 | 3 | 0 | 2 | 16*
CCOc1ccc(-n2nc3c(Cl)nnc(C)c3c2C)cc1 | 12 | 1 | 0 | 3 | 3
COc1cc(NC(=O)c2ccno2)cc(C(=O)Nc2cccc(C(F)(F)F)c2)c1 | 3 | 35 | 0 | 3 | 8
COc1ccc(Cl)cc1NC(=O)COC(=O)c1cc(NS(=O)(=O)c2cccs2)ccc1O | -3 | -25 | 0 | -2 | 25*
COc1cc(OCc2ccc(C)cc2)ccc1CNC[C@H]1O[C@@H](n2cnc(C(N)=O)n2)[C@H](O)[C@@H]1O | · | -2 | 1 | · | -2
O=C(Nc1cccnc1)c1cc2c(s1)-c1ccccc1OC2 | -2 | 2 | 0 | -5 | 35*
CC(=O)Nc1ccc(S(=O)(=O)Nc2nc3ccccc3nc2Nc2ccc(C(=O)O)c(O)c2)cc1 | -4 | 0 | 0 | 4 | 24*
COc1ccccc1NC(=O)Nc1nc(CC(=O)Nc2ccc(N(C)C)cc2)cs1 | -2 | 1 | 0 | 14 | 24*
Oc1ccccc1/C=N/n1c2ccccc2c2ccccc21 | 2 | 6 | 0 | 2 | 19*
CCN(Cc1ccccc1)S(=O)(=O)c1ccc(C(=O)N(CCCN(C)C)c2nc3ccc(F)cc3s2)cc1 | -6 | 3 | 0 | 1 | -1
Cc1ccc(Nc2nnc(SC(C)C(=O)NCC3CCCO3)s2)cc1 (configuration not stated) | 9 | -1 | 0 | -1 | -4
Cc1occc1C(=O)N1CCN(c2ccccc2)CC1 | 1 | 2 | 0 | 0 | 12*
Nc1cc(N)nc(SCC(=O)c2ccc3c(c2)NC(=O)CO3)n1 | -8 | 0 | 0 | -9 | 153*
C=CCN(Cc1ccc(Cl)s1)C(=O)c1ccc(F)c(S(=O)(=O)N2CCOCC2)c1 | 2 | 1 | 0 | -5 | 0
CCCCOC(=O)C1CN(c2ccccc2)N=C1C(=O)OCC (configuration not stated) | -9 | 1 | 0 | -1 | 15*
Nc1ncnc2c1C(c1ccccc1)c1c(ccc3ccccc13)O2 (configuration not stated) | 4 | 1 | 0 | -2 | -15
O=C(Nc1ccc(S(=O)(=O)Nc2cnc3ccccc3n2)cc1)c1cccc(OC(F)F)c1 | 5 | 0 | 0 | 7 | 11*
C/C(=N\Nc1cc(C)nc(-c2ccccc2)n1)c1cccc([N+](=O)[O-])c1 | 7 | 1 | 0 | 5 | 17*
CCCCc1ccc(NC(=O)Cn2c(=O)c(N3CCCCC3)c(N)n(C)c2=O)cc1 | -6 | 0 | 0 | -3 | 3
O=C(CSc1ccccn1)c1ccc(F)cc1 | -21 | 0 | 0 | -18 | 2
CC1(C)CC(=O)C2=C(C1)NC1=C(C(=O)c3ccccc31)C2c1ccc(O)cc1 (configuration not stated) | -5 | 6 | 0 | 3 | -1
COc1ccc(NC(=O)CN(C)CC(=O)Nc2ccccc2SC)cc1 | 10 | 1 | 0 | 1 | -1
COc1ccc2nc(NC(=O)CSc3ccccc3)sc2c1 | -3 | 0 | 0 | 9 | 31*
O=C(Cc1ccccc1)Nn1c(O)c(/C=C2\C=Nc3ccccc32)sc1=S | -7 | 9 | 0 | -19 | 26*
COc1ccccc1-c1cccc(-c2nc(C(=O)N3CCCCC3)cc3c2[C@@H](CCO)N(S(=O)C(C)(C)C)C3)c1 (some centres not stated) | · | -1 | 0 | · | ·
